In publication PMC10201403 (Bioorganic & medicinal chemistry, 2023):
pEC50: −log10 of the molar value. Several values for one entry are separate records, joined by “and”; a condition that tells them apart may be missing. Equal values may be shown once. Entries after “also recorded” stand apart in the source; their conditions may differ. Where a name gives a salt, the structure may show the parent alone. Read-outs that look alike come from different tables or passages of the source. Values belong to the molecule of their own block, whether it stands above or below them.

Tests used:
C. parvum [1] = conditions: acute and chronic mouse models; cited from earlier work
C. hominis = conditions: gnotobiotic piglet; cited from earlier work
C. parvum [2] = conditions: dairy calf; cited from earlier work
Cryptosporidium = conditions: cited from earlier work
C. parvum [3] = test: In vitro Cryptosporidium parvum-infected HCT-8 cell assay; assay type: cell-based; conditions: for LipE (pEC50 minus logP): Cp pEC50 and calculated logP; for pEC50: Cryptosporidium parvum, HCT-8, read-out: EC50 in the Cp HCT-8 assay; for potency in the Cp HCT-8 assay, in words: C. parvum in HCT-8 cells
[4] = molecular target: human potassium channel hERG (Homo sapiens, UniProt Q12809); test: [3H]-dofetilide competitive binding assay; conditions: 10 μM
Sequence of human potassium channel hERG (Q12809 whole entry): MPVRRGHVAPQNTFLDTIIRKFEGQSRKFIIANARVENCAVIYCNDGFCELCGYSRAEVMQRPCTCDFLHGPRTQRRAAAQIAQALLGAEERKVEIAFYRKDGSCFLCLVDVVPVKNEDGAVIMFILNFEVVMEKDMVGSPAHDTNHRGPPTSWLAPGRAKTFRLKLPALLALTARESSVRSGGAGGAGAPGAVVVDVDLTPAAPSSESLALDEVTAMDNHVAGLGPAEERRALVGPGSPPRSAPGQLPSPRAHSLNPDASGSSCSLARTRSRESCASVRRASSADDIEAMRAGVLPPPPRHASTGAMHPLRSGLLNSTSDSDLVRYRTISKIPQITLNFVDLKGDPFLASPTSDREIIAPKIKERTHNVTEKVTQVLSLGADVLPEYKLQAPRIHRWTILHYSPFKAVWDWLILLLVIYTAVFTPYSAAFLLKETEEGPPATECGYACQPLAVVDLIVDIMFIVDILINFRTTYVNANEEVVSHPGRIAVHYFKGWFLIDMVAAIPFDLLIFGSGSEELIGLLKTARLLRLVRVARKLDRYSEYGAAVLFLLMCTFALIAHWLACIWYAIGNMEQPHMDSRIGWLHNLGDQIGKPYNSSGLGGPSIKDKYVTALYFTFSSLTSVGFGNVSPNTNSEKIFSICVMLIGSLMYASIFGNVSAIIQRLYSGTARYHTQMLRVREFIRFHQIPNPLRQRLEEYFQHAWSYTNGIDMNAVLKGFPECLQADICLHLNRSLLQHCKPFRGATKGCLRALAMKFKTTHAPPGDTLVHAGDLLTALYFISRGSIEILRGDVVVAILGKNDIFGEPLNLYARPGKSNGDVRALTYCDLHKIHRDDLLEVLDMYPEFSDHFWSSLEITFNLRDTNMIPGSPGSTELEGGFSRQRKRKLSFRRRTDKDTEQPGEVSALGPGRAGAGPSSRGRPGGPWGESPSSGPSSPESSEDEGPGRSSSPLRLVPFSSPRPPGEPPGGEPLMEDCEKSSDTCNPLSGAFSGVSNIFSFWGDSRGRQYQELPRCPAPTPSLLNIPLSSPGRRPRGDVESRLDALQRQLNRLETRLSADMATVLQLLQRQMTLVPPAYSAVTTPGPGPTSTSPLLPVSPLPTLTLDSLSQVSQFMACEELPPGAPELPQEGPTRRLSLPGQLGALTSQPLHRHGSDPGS
Outline: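 Radioligand competition on the human hERG potassium channel: test compound competes with [³H]-dofetilide, and binding is reported as percent inhibition of [³H]-dofetilide binding. Run by an outside contract laboratory.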

hERG channel = hERG channel (Homo sapiens, UniProt Q12809); test: hERG-CHO automated patch clamp electrophysiology assay; assay type: cell-based; conditions: 10 μM
Sequence of hERG channel (Q12809 whole entry): as above

Compound: O=C(Nc1ccc(Cl)cc1)N1CCN(c2ccc3nncn3n2)CC1 [Compound 1]
- oral efficacy in vivo (C. parvum [1]): oral efficacy
- oral efficacy in vivo (C. hominis): oral efficacy
- oral efficacy in vivo (C. parvum [2]): oral efficacy

- LipE (pEC50 minus logP) (C. parvum [3]): 3.3
Compound: O=C(Cc1ccc(Cl)c(Cl)c1)N1CCN(c2ccc3nncn3n2)CC1 [Compound 2a, 1-(4-([1,2,4]triazolo[4,3-b]pyridazin-6-yl)piperazin-1-yl)-2-(3,4-dichlorophenyl)ethanone]
- efficacy in vivo (Cryptosporidium): efficacious in vivo

Compound: O=C(Cc1ccc(Cl)c(Cl)c1)N1CCNCC1 [Compound 4, 2-(3,4-dichlorophenyl)-1-(piperazin-1-yl)ethanone hydrochloride]
- pEC50 (C. parvum [3]): ≤ 4.70

- pEC50 (C. parvum [3]): ≤ 4.70
Compound: CC(C)(C)OC(=O)N1CCN(C(=O)Cc2ccc(Cl)c(Cl)c2)CC1 [Compound 5, tert-Butyl 4-(2-(3,4-dichlorophenyl)acetyl)piperazine-1-carboxylate]

Compound: O=C(Cc1ccc(Cl)c(Cl)c1)N1CCN(c2ccccc2)CC1 [Compound 6a, 2-(3,4-dichlorophenyl)-1-(4-phenylpiperazin-1-yl)ethanone]
- effect in the hERG binding assay, in words [4]: does not exhibit significant effect

Compound: O=C(Cc1ccc(Cl)c(Cl)c1)N1CCN(c2ncc([N+](=O)[O-])s2)CC1 [Compound 13, 2-(3,4-dichlorophenyl)-1-(4-(5-nitrothiazol-2-yl)piperazin-1-yl)ethanone]
- potency in the Cp HCT-8 assay, in words (C. parvum [3]): weakly potent

- LipE (pEC50 minus logP) (C. parvum [3]): 4.13
Compound: O=C(Cc1ccc(Cl)c(Cl)c1)N1CCN(C2=Nn3cnnc3CC2)CC1 [Compound 17a, 2-(3,4-dichlorophenyl)-1-(4-(7,8-dihydro-[1,2,4]triazolo[4,3-b]pyridazin-6-yl)piperazin-1-yl)ethanone]
- reduction of inhibition in hERG patch-clamp assay relative to 2a (SLU-2633) (hERG channel): about two-fold
- fold less potent than 2a (SLU-2633) (C. parvum [3]; ratio of Cp EC50 values): 7 fold and ~ 7 fold

Compound: O=C(Nc1ccc(Cl)c(Cl)c1)N1CCN(C2=Nn3cnnc3CC2)CC1 [Compound 17b, N-(3,4-dichlorophenyl)-4-(7,8-dihydro-[1,2,4]triazolo[4,3-b]pyridazin-6-yl)piperazine-1-carboxamide]
- fold potency reduction compared to urea 2b (C. parvum [3]; ratio of Cp EC50 values): ~ 20 fold

Compound: O=C(Cc1ccc(Cl)c(Cl)c1)N1CCN(c2ccc3nccn3n2)CC1 [Compound 18a, 2-(3,4-dichlorophenyl)-1-(4-(imidazo[1,2-b]pyridazin-6-yl)piperazin-1-yl)ethanone]
- potency in the Cp HCT-8 assay, in words (C. parvum [3]): drastically reduced the potency

Compound: O=C(Nc1ccc(Cl)c(Cl)c1)N1CCN(c2ccc3nccn3n2)CC1 [Compound 18b, N-(3,4-dichlorophenyl)-4-(imidazo[1,2-b]pyridazin-6-yl)piperazine-1-carboxamide]
- potency in the Cp HCT-8 assay, in words (C. parvum [3]): drastically reduced the potency

- pEC50 (C. parvum [3]): 4.52 to 4.70
Compound: O=C(Cc1ccc(Cl)c(Cl)c1)N1CCN(c2ccn3nccc3n2)CC1 [Compound 19, 2-(3,4-dichlorophenyl)-1-(4-(pyrazolo[1,5-a]pyrimidin-5-yl)piperazin-1-yl)ethanone]

- pEC50 (C. parvum [3]): 4.52 to 4.70
Compound: O=C(Nc1ccc(Cl)c(Cl)c1)N1CCN(c2cn3ccnc3cn2)CC1 [Compound 20, N-(3,4-dichlorophenyl)-4-(imidazo[1,2-a]pyrazin-6-yl)piperazine-1-carboxamide]

- pEC50 (C. parvum [3]): 4.52 to 4.70
Compound: O=C(Cc1ccc(Cl)c(Cl)c1)N1CCN(c2ccc3nonc3c2)CC1 [Compound 24, 1-(4-(benzo[c][1,2,5]oxadiazol-5-yl)piperazin-1-yl)-2-(3,4-dichlorophenyl)ethanone]

Compound: O=C(Nc1ccc(Cl)c(Cl)c1)N1CCN(c2nc3ccccc3[nH]2)CC1 [Compound 28, 4-(1H-benzo[d]imidazol-2-yl)-N-(3,4-dichlorophenyl)piperazine-1-carboxamide]
- potency in the Cp HCT-8 assay, in words (C. parvum [3]): did not yield better potency

Compound: O=C(Cc1ccc(Cl)c(Cl)c1)N1CCN(c2nc3ccccc3o2)CC1 [Compound 29a, 1-(4-(benzo[d]oxazol-2-yl)piperazin-1-yl)-2-(3,4-dichlorophenyl)ethanone]
- potency in the Cp HCT-8 assay, in words (C. parvum [3]): did not yield better potency

Compound: O=C(Cc1ccc(Cl)c(Cl)c1)N1CCN(c2nc3ccccc3s2)CC1 [Compound 29b, 1-(4-(benzo[d]thiazol-2-yl)piperazin-1-yl)-2-(3,4-dichlorophenyl)ethanone]
- potency in the Cp HCT-8 assay, in words (C. parvum [3]): did not yield better potency

Compound: Nc1nc2nc(N3CCN(C(=O)Cc4ccc(Cl)c(Cl)c4)CC3)ccc2s1 [Compound 31b, 1-(4-(2-aminothiazolo[4,5-b]pyridin-5-yl)piperazin-1-yl)-2-(3,4-dichlorophenyl)ethanone]
- potency in the Cp HCT-8 assay, in words (C. parvum [3]): low micromolar range; also recorded: modestly potent
- fold more potent than methyl analog 31a (C. parvum [3]; ratio of Cp EC50 values): 5 fold
